Activity calls are given as the source filed them. The rule behind the calls is not given here.
Tests used:
PC-12 [1] = test: Nitric oxide radical scavenging activity in rat PC12 cells; type: functional, cell-based
Method in brief: (§1)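 PC12 rat pheochromocytoma cells exposed to NO, H2O2 or ·OH. Test compound given either as pre-incubation before radical exposure or as incubation after exposure. Cell survival read by MTT reduction, used as the index of radical scavenging.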

PC-12 [2] = test: Hydrogen peroxide radical scavenging activity in rat PC12 cells; type: functional, cell-based; method in brief: as §1
PC-12 [3] = test: Hydroxyl radical scavenging activity in rat PC12 cells; type: functional, cell-based; method in brief: as §1
Aorta [4] = test: Nitric oxide radical scavenging activity in rat thoracic aorta assessed as inhibition of acteylcholine-induced vasorelaxation at 100 umol; type: functional, tissue-based
Aorta [5] = test: Nitric oxide radical scavenging activity in rat thoracic aorta assessed as inhibition of acteylcholine-induced vasorelaxation at 10 umol; type: functional, tissue-based
Aorta [6] = test: Nitric oxide radical scavenging activity in rat thoracic aorta assessed as inhibition of acteylcholine-induced vasorelaxation at 1 umol; type: functional, tissue-based
PC-12 [7] = test: Suppression of free radical-induced decrease in viability of rat PC12 cells; type: functional, cell-based; method in brief: as §1
Rattus norvegicus [8] = test: Protection against hepatic ischemia-reperfusion-induced injury assessed as effect on malondialdehyde level in Wistar rat liver at 30 mg/kg; type: functional
Method in brief: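 Male Wistar rats given liver ischemia 30 min and reperfusion 2 h under pentobarbital anesthesia. Drug 30 mg/kg dosed 10 min before reperfusion and 1 h after it began; controls got saline. Liver frozen at -70 °C. MDA in liver mitochondria measured spectrophotometrically as thiobarbituric acid reactive substances (Buege and Aust method).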

Rattus norvegicus [9] = test: Protection against hepatic ischemia-reperfusion-induced injury assessed as effect on aspartate aminotransferase level in Wistar rat liver at 30 mg/kg; type: functional
Method in brief: (§2)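 Male Wistar rats, liver ischemia 30 min then reperfusion 2 h under sodium pentobarbital anesthesia (80 mg/kg). Drug 30 mg/kg given 10 min before reperfusion and again 1 h into reperfusion; sham and I/R controls received saline. n = 8 per group (sham n = 4). Serum ALT and AST measured as liver function; blood frozen at -70 °C until analysis.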

Rattus norvegicus [10] = test: Protection against hepatic ischemia-reperfusion-induced injury assessed as effect on alanine aminotransferase level in Wistar rat liver at 30 mg/kg; type: functional; method in brief: as §2

| SMILES | EC50 (PC-12 [1]) [µM] | EC50 (PC-12 [2]) [µM] | EC50 (PC-12 [3]) [µM] | inhibition (Aorta [4]) [%] | inhibition (Aorta [5]) [%] | inhibition (Aorta [6]) [%] | Activity (PC-12 [7]) | Activity (Rattus norvegicus [8]) [nmol/mg] | Activity (Rattus norvegicus [9]) [U/L] | Activity (Rattus norvegicus [10]) [U/L] |
| --- | --- | --- | --- | --- | --- | --- | --- | --- | --- | --- |
| CC1(C)N([O])C(c2ccc(OCC(=O)N[C@@H](CCCCN)C(=O)O)cc2)=[N+]([O-])C1(C)C | 85.5 | 26.8 | 92.7 | 85 | 60.7 | 24.8 | Active |  |  |  |
| CC1(C)N([O])C(c2ccc(OCC(=O)N[C@@H](CCCNC(=N)N)C(=O)O)cc2)=[N+]([O-])C1(C)C | 92.8 | 49 | 98.9 | 98.9 | 74 | 28.7 | Active | 2.76 | 510 | 173 |
| N=C(N)NCCC[C@H](N)C(=O)O [ARGININE] |  |  |  |  |  |  |  | 3.82 | 789 | 493 |

Source: ChEMBL document CHEMBL1141543, “Protective effect of nitronyl nitroxide-amino acid conjugates on liver ischemia-reperfusion induced injury in rats” (Bioorg Med Chem Lett, 2008)
